The record followed here is the RNAGym collection of RNA variant scans (doi:10.1101/gad.245936.114).

Variants at the floor of the assay were thinned out.

The labels stand for the following.
B1: tRNA (parent)
chain: CUCUCGGUAGCCAAGUUGGUUUAAGGCGCAAGACUUUAAUUUAUCACUACGAAAUCUUGAGAUCGGGCGUUCGACUCGCCCCCGGGAGAUUUUUUCCUCGAGCAA

The variants in the data set derive from B1. Nature of the data set: nonsense suppression (GFP-seq) (ratio to wild type); higher = more function; SUP4oc tRNA, yeast GFP reporter sort-seq. A digest of the protocol: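 Nonsense suppression (GFPSEQ) is the median GFP/RFP ratio of each sorting bin, weighted by the variant's estimated share of cells in that bin and expressed relative to the unmutated parent tRNA. Yeast strains carried genome-integrated variants of an ochre-suppressor tRNA from a library with ~3% random mutations, plus a galactose-driven GFP ochre reporter and RFP, and were grown in raffinose/galactose medium containing 80 mg/L adenine. Cells were sorted into GFP/RFP bins, each bin was Illumina-sequenced (phred ≥30), and variants were kept only with ≥100 reads and ≥30 cells.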
In the case of U20A C34U G66U, the nonsense suppression is ≤ 0.026.
Regarding U21A C83G G88U, the nonsense suppression is ≤ 0.026.
Under G18A U21G C34U stands ≤ 0.026; under U17G G66U G69A, ≤ 0.026; under U17C C72G, ≤ 0.026.
In the case of G19A A31G, the nonsense suppression turned out to be 0.0307.
U20G G85U: the nonsense suppression came out at 0.81.
With U20G G85C, the nonsense suppression was 0.0271.
For G19U A60U G73U, the nonsense suppression was ≤ 0.026.
For U17C A24C, the nonsense suppression turned out to be 0.276.
Under U17C A24G stands 0.0323.
On to U20C A60G, for which the nonsense suppression stood at 0.0437.
Under G19C U22C C68U stands ≤ 0.026.
In the case of U21C G69C, the nonsense suppression was ≤ 0.026.
Under U17C A62C stands 0.734; under U17C A33G, 0.0608; under U21C U76C, 1.06.
Take G18U G19A: the nonsense suppression was ≤ 0.026.
With U17G G19A, the nonsense suppression stood at 0.204.
As for U17G G19U, the figure is 1.05.
For the variant U20C A30U, the nonsense suppression came out at 0.0386.
Under U20C A30G stands 0.129; under G19U G28A, 0.0287; under G18C A89G, ≤ 0.026.
Under G19U A23U C34A U63G stands ≤ 0.026; under U17G A33U U63C G65C, ≤ 0.026.
Take U21C C82U: the nonsense suppression was found to be 1.15.
Under G18A G25U C27U G67C stands ≤ 0.026; under U20G G73A, 0.677; under U17G C68A G69U, ≤ 0.026.
As to G19C U21C, the nonsense suppression is ≤ 0.026.
Under U20A A24U stands 0.0696.
As for U20A A24C, the figure is 0.192; as for U17C A87G, 0.226.
For the variant U21A C29A C79U, the nonsense suppression is ≤ 0.026.
As for U20G C80U, the figure is 0.202; as for U21A A54U, 0.737; as for U20C C64U, 0.0503.
Under U21C A60U C68U stands 1.05; under U21A A31G, 1.16; under U20G U63G, 0.495.
As for U20G U63A, the nonsense suppression is 1.06.
Turning to G19A G26U C27G, the nonsense suppression is ≤ 0.026.
On to U20A G61U, for which the nonsense suppression was determined as 0.217.
As for U20A G61C, the figure is 0.0711; as for G19A A54G G67A, ≤ 0.026; as for U17C C75A G88A, ≤ 0.026.
Under U17G C64A stands 0.0364; under U17C U76C, 1.09.
Turning to U20G A23U G88U, the nonsense suppression was ≤ 0.026.
In the case of U17C G28C C75G, the nonsense suppression is 1.02.
As for U21A G85A, the figure is 1.06; as for G19A U21G C64U, ≤ 0.026; as for U17A U21C G85A, 1.06.
On to U17A G28A G85A, for which the nonsense suppression was found to be 1.02.
Under U20A U55C C82G stands ≤ 0.026.
Under G18C G19A A24U stands ≤ 0.026.
As for U21C C81U, the figure is 1.14.
Regarding U17C U20G, the nonsense suppression was 1.25.
As for G18U A30U G78U, the figure is ≤ 0.026; as for U17G C79U, 0.764.
As for U17C A62G U70C, the figure is ≤ 0.026.
Turning to U17C A30G A31G, the nonsense suppression was 0.0827.
Under U20G U22G stands 1.06; under G19C A30U, ≤ 0.026; under U21G A23C, ≤ 0.026.
Regarding G18U U20C U76G, the nonsense suppression was determined as 0.264.
Under U20A U76C stands 0.719; under U20C A24C, 0.249.
Regarding U20C G28A, the nonsense suppression is 0.192.
Under U17G A24C stands 0.653; under U17G A24U, 0.159; under U20C C72G, 0.063.
For U20G G28A C82U, the nonsense suppression is 0.239.
Under U20G A54U stands 1.04; under U20A C75G, 0.473; under G18C A54C G84U, ≤ 0.026.
With U17A U63A U76C, the nonsense suppression came to 0.155.
As for U20A G85U, the figure is 0.0676; as for U20G G59C C64A G85U, ≤ 0.026; as for G18A A54U, ≤ 0.026.
As for U17G A54G U55G, the figure is ≤ 0.026.
As for U17C C83U, the figure is 0.191.
Regarding U20C A31U, the nonsense suppression was 0.0722.
On to U20C A31G, for which the nonsense suppression was determined as 0.0336.
For the variant U17C G19A C27G, the nonsense suppression was ≤ 0.026.
As for U17C U55C G59A G66C, the figure is ≤ 0.026; as for U17G A54U G61C, 0.162; as for U17G U22G, 1.04.
As for U21C A30G A31G U63C, the figure is ≤ 0.026; as for G18A U55A U58A, ≤ 0.026; as for G19A C34A G59A G73U C82U, ≤ 0.026.
For U17A G78A, the nonsense suppression was determined as 0.449.
For U17A G78U, the nonsense suppression was 0.186.
For U21A, the nonsense suppression came to 1.02.
Under U21G stands 1.04; under U21C, 0.954; under U20G C81G, ≤ 0.026.
As for U20G G32C A62U, the figure is ≤ 0.026; as for U17C A30U, 0.16.
U17C A30G: the nonsense suppression amounted to 0.326.
Under U20C C79U G84U stands ≤ 0.026.
As for U21C A54U U57C G59A A89G, the figure is ≤ 0.026; as for U20C U55C, 0.0996; as for U21A U55C C79U, ≤ 0.026.
As for U21A G65C U71A G78U, the figure is ≤ 0.026.
U17C U22C A60G: the nonsense suppression came to 0.348.
Under U20A A74U stands 0.0745; under U17G A87G, 0.752.
As for G18A U20G, the figure is 0.905; as for U17C G73A, 0.899; as for G19C U63C C83A, 0.789.
Under U20A A24U U63A stands ≤ 0.026.
On to G18U G25A G78U, for which the nonsense suppression was ≤ 0.026.
For U20A A60U C79U, the nonsense suppression was 0.212.
With G19A C64G C68U C82A, the nonsense suppression was ≤ 0.026.
Under U17G U55C stands 0.0769; under U20G A60G, 0.477.
As for U20G A60U, the figure is 1.12; as for U20G, 0.989.
Under U20C stands 0.848; under U20A, 1.18.
For the variant U20G C56U, the nonsense suppression amounted to 0.148.
Take G19C C27G A30U U55C: the nonsense suppression is ≤ 0.026.
Turning to U21C G67A, the nonsense suppression is 0.0282.
Under U17C G88U stands ≤ 0.026; under U21C A31G, 1.
For G18U C82U G86C, the nonsense suppression was ≤ 0.026.
Under G19U G25A A31G U35G C64G stands ≤ 0.026; under U17A U20G G32A G61A C80U, ≤ 0.026.
As for U17C A54U, the figure is 0.788; as for U21A A54U U76C, 0.751; as for U20A U35G A60C G69A C82A, ≤ 0.026.
Turning to U20G U55C, the nonsense suppression worked out at 0.849.
With G18A G73A, the nonsense suppression was ≤ 0.026.
As for U17G, the figure is 0.999.
U17C: the nonsense suppression amounted to 1.05.
Regarding U21C G25A G26A, the nonsense suppression is ≤ 0.026.
Under U21C G28U A31U A33G G78U C79A stands ≤ 0.026; under U17G U63C, 0.799.
As for U20A A23G U63C, the figure is ≤ 0.026; as for G19U G26C U57C, ≤ 0.026; as for U20C U22C A54U, 0.412.
As for U21A U76C, the figure is 1.18.
As to U17A U76C, the nonsense suppression was 1.06.
As for U20A U63C, the figure is 0.191; as for U20A U63G, 0.106.
Under U20A U63A stands 0.187.
Under U20C G85A stands 0.861; under U21C C29U G61U, 0.518.
Take U20C G78U: the nonsense suppression amounted to 0.0456.
As for U20C C80U, the figure is 0.036.
U21A U22G U76A C77A G88A: the nonsense suppression is ≤ 0.026.
In the case of U21C G78U, the nonsense suppression worked out at 0.442.
As for U21C G78C, the figure is 0.211.
Regarding G19U U55G, the nonsense suppression is ≤ 0.026.
As for U17A G61C, the figure is 0.665.
For the variant U17A G61A, the nonsense suppression was found to be 0.83.
As for U20C G61A, the figure is 0.212; as for U21A G61U, 0.791; as for U21G A24C, 0.493.
Under U21G A24U stands 0.0683; under G18U U20G G65C G66C, ≤ 0.026.
As for U21C U63A, the figure is 1.12.
Consider U21C U63G, for which the nonsense suppression came to 0.805.
As for G19A A33U U71A, the figure is ≤ 0.026; as for U20C C75U, 0.843.
